Results of several laboratories.
Compare with care: the assays were run in different laboratories.
KIT: Mast/stem cell growth factor receptor Kit (KIT, Homo sapiens, UniProt P10721)
KIT D816V: Mast/stem cell growth factor receptor Kit (KIT, Homo sapiens, UniProt P10721, D816V)
KIT V559D/V654A: Mast/stem cell growth factor receptor Kit (KIT, Homo sapiens, UniProt P10721, V559D/V654A)
KIT L576P: Mast/stem cell growth factor receptor Kit (KIT, Homo sapiens, UniProt P10721, L576P)

Compound | target | test | setting | quantity | result
C1=C/COCc2cc(ccc2OCCN2CCCC2)Nc2nccc(n2)-c2cccc(c2)COC/1 | Mast/stem cell growth factor receptor Kit, autoinhibited (KIT, Homo sapiens, UniProt P10721) | binding | 0.1 µM | remaining binding | 17%
COc1ccc2oc(-c3ccc4nc(N)oc4c3)c/c(=N\c3ccccc3NC(=O)CCN)c2c1 | KIT | binding | 1 µM | remaining binding | 111%
C[C@H]1CC[C@H](n2c3cnccc3c3cnc(Nc4ccc5c(n4)CCN(C(=O)CO)C5)nc32)CC1 | KIT D816V | cell-free assay | 1 µM | remaining signal | 3.6%
CO[C@@H]1[C@H](N(C)C(=O)c2ccccc2)C[C@H]2O[C@]1(C)n1c3ccccc3c3c4c(c5c6ccccc6n2c5c31)C(=O)NC4 | KIT D816V | enzyme activity, inhibitor | 1 µM | inhibition | 96%
COc1ccc2[nH]c3c4[nH]c5ccc(OC)cc5c4c4c(c3c2c1)C(=O)NC4=O | Mast/stem cell growth factor receptor Kit (KIT, Homo sapiens, UniProt P10721, T670I/V559D) | binding | 1 µM | remaining binding | 49%
CC#CC(=O)N1CCC[C@H]1c1nc(-c2ccc(C(=O)Nc3ccccn3)cc2)c2c(N)nccn12 | KIT V559D/V654A | enzyme activity, inhibitor | 1 µM | inhibition | 0%
N#Cc1ccc(NC(=O)Nc2ccccc2)cc1 | KIT | cell-free assay, competition with immobilised ligand | 25 µM | remaining binding | 49%
Cc1ccc(NC(=O)c2ccnc(C(F)(F)F)c2)cc1-c1cc(OCCO)nc(N2CCOCC2)c1 | KIT V559D/V654A | binding | 1 µM | remaining binding | 91%
CCCCC(=O)Nc1ccc(-c2ccc3ncn(CCC)c(=O)c3c2)cn1 | KIT L576P | binding, competition with immobilised ligand | 0.5 µM | remaining binding | 87%
CN1CCN(C(=O)c2ccc(NC(=O)Nc3ccc(N(C)c4ccnc(Nc5ccc(CS(C)(=O)=O)cc5)n4)cc3)cc2)CC1 | KIT | binding, competition with immobilised ligand | 1 µM | remaining binding | 0%
C#Cc1cnc(Nc2ccnc(CO)c2)nc1Nc1ccccc1S(C)(=O)=NC#N (stereo not drawn) | KIT | cell-free assay | 1 µM | remaining signal | 73%
C=CC(=O)N1CCC([C@@H]2CCNc3c(C(N)=O)c(-c4ccc(Oc5ccccc5)cc4)nn32)CC1 | KIT L576P | enzyme activity, inhibitor | 1 µM | inhibition | 5%
